# Experiments:
# [1] = system: Human immunodeficiency virus 1; test: Antiviral activity against HIV1 NL4-3 infected in GFP expressing human CEM cells assessed as inhibition of viral infection measured after 9 days postinfection by microfluorometry; format: functional, organism-based; conditions: Human immunodeficiency virus 1, NL4-3, CCRF-CEM, 216 h
# How it was run: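 CEM-GFP human CD4+ T cells, which carry an integrated LTR-driven GFP reporter, infected with HIV-1 NL4.3 at MOI 0.05. Cells were incubated with samples for up to 9 days post-infection. Infection was followed by GFP fluorescence microscopy, and screening inhibition was quantified by GFP microfluorometry. IC50 is the concentration giving 50% inhibition of infected cells (n = 3).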
# [2] = Cytotoxicity against GFP expressing human CEM cells assessed as maximal non-toxic concentration after 48 to 72 hrs by MTT assay; format: cell-based, CCRF-CEM
# How it was run: (§1)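 MTT assay on uninfected CEM-GFP cells seeded at 2 × 10⁴ cells/well. Samples were added at various concentrations, with untreated or vehicle-treated controls, and incubated 48–72 h. Formazan was solubilized and absorbance read at 540 nm. Non-toxic concentrations were carried into antiviral screening. CC50 was from triplicate determinations.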
# [3] = biological target: Human immunodeficiency virus type 1 reverse transcriptase (Human immunodeficiency virus 1, UniProt Q72547); test: Inhibition of HIV1 reverse transcriptase by EIA
# [4] = biological target: Human immunodeficiency virus type 1 reverse transcriptase (Human immunodeficiency virus 1) (UniProt Q72547); test: Inhibition of HIV1 reverse transcriptase at 20 ug/mL by EIA
# [5] = system: Human immunodeficiency virus 1; test: Antiviral activity against HIV1 NL4-3 infected in GFP expressing human CEM cells assessed as inhibition of viral p24 antigen production at non-toxic concentration after 7 days postinfection by ELISA; format: functional, CCRF-CEM
# How it was run: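 CEM-GFP reporter T cells infected with HIV-1 NL4.3 at MOI 0.05 and cultured with samples at the highest non-toxic concentration. Virus production was measured in culture supernatant on day 7 post-infection by p24 antigen capture ELISA.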
# [6] = Cytotoxicity against GFP expressing human CEM cells after 48 to 72 hrs by MTT assay; format: cell-based, CCRF-CEM; how it was run: as §1
# [7] = system: Human immunodeficiency virus; test: Inhibition of HIV reverse transcriptase at 25 ug/mL
compound,measurement,setting,value
CC(=O)c1c(O)c(C(C)=O)c(O)c(C(c2c(O)c(C(C)=O)c(O)c(C(C)=O)c2O)c2ccnc3ccccc23)c1O,IC50,[1],18.6 µM
same,MNTC,[2],35.8 µM
same,EC50,[3],0.47 µM
same,inhibition,[4],80.5%
same,inhibition (INH),[5],71.1%
same,CC50,[6],93.4 µM
CC(C)CC(=O)c1c(O)c(C(=O)CC(C)C)c(O)c(C(c2ccc3c(c2)OCO3)c2c(O)c(C(=O)CC(C)C)c(O)c(C(=O)CC(C)C)c2O)c1O,MNTC,[2],2.77 µM
same,inhibition (INH),[5],13.9%
Cc1cn([C@H]2C[C@H](N=[N+]=[N-])[C@@H](CO)O2)c(=O)[nH]c1=O [ZIDOVUDINE],MNTC,[2],5 µM
same,inhibition (INH),[5],89.75%
same,CC50,[6],24.1 µM
CC(=O)c1c(O)c(C(C)=O)c(O)c(C(c2ccco2)c2c(O)c(C(C)=O)c(O)c(C(C)=O)c2O)c1O,IC50,[1],6.75 µM
same,MNTC,[2],15.1 µM
same,inhibition,[4],16.2%
same,inhibition (INH),[5],73%
same,CC50,[6],61.2 µM
CCC(c1c(O)c(C(C)=O)c(O)c(C(C)=O)c1O)c1c(O)c(C(C)=O)c(O)c(C(C)=O)c1O,MNTC,[2],2.17 µM
same,inhibition (INH),[5],17.5%
CC(C)CC(=O)c1c(O)c(C(=O)CC(C)C)c(O)c(C(CCc2ccccc2)c2c(O)c(C(=O)CC(C)C)c(O)c(C(=O)CC(C)C)c2O)c1O,MNTC,[2],0.71 µM
same,inhibition (INH),[5],15%
CC(C)CC(=O)c1c(O)c(C(=O)CC(C)C)c(O)c(C(c2c(O)c(C(=O)CC(C)C)c(O)c(C(=O)CC(C)C)c2O)c2ccnc3ccccc23)c1O,MNTC,[2],3.44 µM
same,inhibition (INH),[5],30.1%
CC(=O)c1c(O)c(C(C)=O)c(O)c(C(c2c(O)c(C(C)=O)c(O)c(C(C)=O)c2O)C2CCCCC2)c1O,IC50,[1],4.09 µM
same,MNTC,[2],9.73 µM
same,inhibition,[4],0%
same,inhibition (INH),[5],78.5%
same,CC50,[6],58.9 µM
CC(C)CC(=O)c1c(O)c(C(=O)CC(C)C)c(O)c(C(c2ccccn2)c2c(O)c(C(=O)CC(C)C)c(O)c(C(=O)CC(C)C)c2O)c1O,IC50,[1],3.37 µM
same,MNTC,[2],7.39 µM
same,inhibition,[4],0%
same,inhibition (INH),[5],64.7%
same,CC50,[6],38.1 µM
CC(C)CC(=O)c1c(O)c(C(=O)CC(C)C)c(O)c(C(c2ccc(O)cc2)c2c(O)c(C(=O)CC(C)C)c(O)c(C(=O)CC(C)C)c2O)c1O,MNTC,[2],1.45 µM
same,inhibition (INH),[5],15.6%
CC(=O)c1c(O)c(C(C)=O)c(O)c(C(c2ccc(O)cc2)c2c(O)c(C(C)=O)c(O)c(C(C)=O)c2O)c1O,MNTC,[2],14.3 µM
same,inhibition (INH),[5],56%
CC(C)CC(=O)c1c(O)c(C=O)c(O)c(Cc2c(O)c(C=O)c(O)c(C(=O)CC(C)C)c2O)c1O,MNTC,[2],4.1 µM
same,inhibition (INH),[5],0%
CC(C)CC(=O)c1c(O)c(C=O)c(O)c(C(c2ccccn2)c2c(O)c(C=O)c(O)c(C(=O)CC(C)C)c2O)c1O,MNTC,[2],15.9 µM
same,inhibition (INH),[5],26.9%
CC(C)CC(=O)c1c(O)c(C(=O)CC(C)C)c(O)c(C(c2ccc(OCc3ccccc3)cc2)c2c(O)c(C(=O)CC(C)C)c(O)c(C(=O)CC(C)C)c2O)c1O,IC50,[1],2.71 µM
same,MNTC,[2],5.75 µM
same,EC50,[3],1.03 µM
same,inhibition,[4],87.8%
same,inhibition (INH),[5],70%
same,CC50,[6],24 µM
CC(C)CC(=O)c1c(O)c(C=O)c(O)c(C(c2ccc(OCc3ccccc3)cc2)c2c(O)c(C=O)c(O)c(C(=O)CC(C)C)c2O)c1O,MNTC,[2],7.46 µM
same,inhibition (INH),[5],0%
CC(=O)c1c(O)c(C(C)=O)c(O)c(C(CCc2ccccc2)c2c(O)c(C(C)=O)c(O)c(C(C)=O)c2O)c1O,MNTC,[2],1.87 µM
same,inhibition (INH),[5],16%
CC(C)CC(=O)c1c(O)c(C(=O)CC(C)C)c(O)c(C(c2ccco2)c2c(O)c(C(=O)CC(C)C)c(O)c(C(=O)CC(C)C)c2O)c1O,MNTC,[2],3.75 µM
same,inhibition (INH),[5],56.8%
COc1c(C)c(O)c(C(C)=O)c(O)c1Cc1c(O)c(CC=C(C)C)c(O)c(C(C)=O)c1O,inhibition,[7],90%
CC(=O)c1c(O)c(Cc2c(O)c(C(C)=O)c(O)c(C(C)=O)c2O)c(O)c(C(C)=O)c1O,MNTC,[2],0.23 µM
same,inhibition (INH),[5],0%
CC(C)CC(=O)c1c(O)c(Cc2c(O)c(C(=O)CC(C)C)c(O)c(C(=O)CC(C)C)c2O)c(O)c(C(=O)CC(C)C)c1O,MNTC,[2],0.17 µM
same,inhibition (INH),[5],0%
CC(C)CC(=O)c1c(O)c(C(=O)CC(C)C)c(O)c(C(c2ccccc2)c2c(O)c(C(=O)CC(C)C)c(O)c(C(=O)CC(C)C)c2O)c1O,IC50,[1],0.28 µM
same,MNTC,[2],0.74 µM
same,inhibition,[4],4.61%
same,inhibition (INH),[5],66.5%
same,CC50,[6],3.15 µM
CC(C)C(=O)c1c(O)c(Cc2c(O)c(C(=O)C(C)C)c(O)c(C(=O)C(C)C)c2O)c(O)c(C(=O)C(C)C)c1O,MNTC,[2],0.09 µM
same,inhibition (INH),[5],0%
CC(=O)c1c(O)c(C(C)=O)c(O)c(C(c2ccc(N(C)C)cc2)c2c(O)c(C(C)=O)c(O)c(C(C)=O)c2O)c1O,IC50,[1],6.06 µM
same,MNTC,[2],9.07 µM
same,inhibition,[4],13.4%
same,inhibition (INH),[5],60.6%
same,CC50,[6],22.1 µM

# — ChEMBL document CHEMBL1157554, “Biomimetic synthesis and anti-HIV activity of dimeric phloroglucinols” (Bioorg Med Chem, 2010)
